pEC50, pIC50: −log10 of the molar value. Active and inactive are the calls of the source. The calls are words filed in the database; no cut-off is given here.
Assays:
Format in all cases: functional
P2Y purinoceptor 1 [1] = target: T1, P2Y purinoceptor 1 (Meleagris gallopavo, UniProt P49652); experiment: (§1) Inhibition of 30 nM 2-MeSADP stimulation of 2PY1-mediated phospholipase C (PLC) activity in Turkey erythrocyte ghosts
How it was run: (§2)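 [3H]inositol-labelled turkey erythrocyte ghosts incubated 5 min at 30 °C, pH 7.0, with 1 µM GTPγS. Graded analogue was combined with 30 nM 2-MeSADP. Total [3H]inositol phosphates separated by anion-exchange chromatography. Maximal inhibition is 100 minus residual stimulation at the highest concentration. At least three membrane preparations, duplicate or triplicate assays.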

[2] = target: P2Y purinoceptor 1 (Meleagris gallopavo) (UniProt P49652); experiment: as §1
How it was run: as §2, with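 “chromatography. IC50 is 50% inhibition of the 2-MeSADP response.” for “chromatography.”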

[3] = target: P2Y purinoceptor 1 (Meleagris gallopavo) (UniProt P49652); experiment: (§3) In vitro stimulation of 2PY1 purinoceptor mediated phospholipase C (PLC) activity in Turkey Erythrocyte Ghosts
How it was run: (§4)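 Turkey erythrocytes labelled 18-24 h at 37 °C with 2-[3H]myo-inositol in inositol-free DMEM. Ghosts prepared by hypotonic lysis (about 175 µg protein). Incubated 5 min at 30 °C in Hepes pH 7.0 buffer with 1 µM GTPγS and graded nucleotide. Total [3H]inositol phosphates measured by anion-exchange chromatography. EC50 from four-parameter logistic fit. Efficacy given relative to maximal 2-MeSADP. At least three experiments, duplicate or triplicate.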

P2Y purinoceptor 1 [4] = target: T1, P2Y purinoceptor 1; experiment: as §3; how it was run: as §4
[5] = target: P2Y purinoceptor 1 (Meleagris gallopavo) (UniProt P49652); experiment: Inhibition of 30 nM 2-MeSADP stimulation of 2PY1-mediated phospholipase C (PLC) activity in Turkey erythrocyte ghosts; NE=not effective
How it was run: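 Turkey erythrocytes were labelled with 2-[3H]myo-inositol in inositol-free DMEM for 18-24 h at 37 °C, then lysed hypotonically to make ghosts. Ghosts (about 175 µg protein) were incubated 5 min at 30 °C in KCl/Hepes medium at pH 7.0 with 1 µM GTPγS, 30 nM 2-MeSADP and the test nucleotide. Total [3H]inositol phosphates were measured by anion exchange. IC50 came from logistic fits, with at least three experiments.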

P2Y purinoceptor 1 [6] = target: T1, P2Y purinoceptor 1; experiment: Inhibition of 30 nM 2-MeSADP stimulation of 2PY1-mediated phospholipase C (PLC) activity in Turkey erythrocyte ghosts; small decrease
How it was run: as §2, with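 “chromatography. IC50 is 50% inhibition of the 2-MeSADP response.” for “chromatography.”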

T1 sequence (P49652 whole entry): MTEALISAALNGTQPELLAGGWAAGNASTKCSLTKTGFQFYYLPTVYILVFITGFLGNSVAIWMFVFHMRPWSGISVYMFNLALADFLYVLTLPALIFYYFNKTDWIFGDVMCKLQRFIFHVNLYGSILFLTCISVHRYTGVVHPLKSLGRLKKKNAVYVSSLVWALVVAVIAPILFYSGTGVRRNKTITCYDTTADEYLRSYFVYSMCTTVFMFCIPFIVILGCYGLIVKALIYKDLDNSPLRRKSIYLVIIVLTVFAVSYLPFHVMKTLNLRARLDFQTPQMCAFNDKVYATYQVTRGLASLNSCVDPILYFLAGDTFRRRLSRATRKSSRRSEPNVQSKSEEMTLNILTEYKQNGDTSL
P2Y purinoceptor 1 (Meleagris gallopavo), sequence (P49652 whole entry): as above

Row | SMILES | pIC50 (P2Y purinoceptor 1 [1]) | Max inhibition [2] [%] | Max increase [3] [%] | pEC50 (P2Y purinoceptor 1 [4]) | Max inhibition [5] | IC50 (P2Y purinoceptor 1 [6])
1 | CNc1nc(Cl)nc2c1ncn2C1COC(COP(=O)(O)O)C(OP(=O)(O)O)C1 (stereo not given) | 6.25 | 100 |  |  |  | 
2 | CNc1nc(N)nc2c1ncn2[C@H]1C[C@H](OP(=O)(O)O)[C@@H](COP(=O)(O)O)O1 |  | 96 | 4 |  |  | 
3 | CNc1nc(Cl)nc2c1ncn2[C@@H]1C[C@H](OP(=O)(O)O)C1COP(=O)(O)O (stereo not given in full) | 6.09 | 100 |  |  |  | 
4 | CNc1nc(Cl)nc2c1ncn2[C@H]1C[C@@H](OP(=O)(O)O)[C@]2(COP(=O)(O)O)C[C@H]12 | 7.29 | 100 |  |  |  | 
5 | CNc1ncnc2c1ncn2C1COC(COP(=O)(O)OP(=O)(O)OP(=O)(O)O)C(O)C1 (stereo not given) | 5.63 | 82 | 18 | 5.03 |  | 
6 | Nc1ncnc2c1ncn2C12CC(OP(=O)(O)O)C(COP(=O)(O)O)C1C2 (stereo not given) | 4.40 | 42 | 50 | 4.72 |  | 
7 | CNc1nc(SC)nc2c1ncn2[C@H]1C[C@H](OP(=O)(O)O)[C@@H](COP(=O)(O)O)O1 |  | 94 | 6 |  |  | 
8 | CNc1nc(Cl)nc2c1ncn2[C@H]1C[C@H](OP(=O)(O)O)[C@@H](COP(=O)(O)O)O1 |  | 95 |  |  |  | 
9 | CNc1nc(N)nc2c1ncn2[C@@H]1C[C@H](COP(=O)(O)O)[C@H](OP(=O)(O)O)C1 | 5.27 | 74 | 26 | 5.19 |  | 
10 | Nc1ncnc2c1ncn2C1CC(OP(=O)(O)O)C2(COP(=O)(O)O)CC12 (stereo not given) |  |  | 92 | 6.81 | inactive | 
11 | CNc1ncnc2c1ncn2C1CC(OP(=O)(O)O)C2(COP(=O)(O)O)CC12 (stereo not given) | 6.80 | 100 |  |  |  | 
12 | C[C@H]1O[C@@H](n2cnc3c(N)ncnc32)[C@H](OP(=O)(O)O)[C@@H]1OP(=O)(O)O |  | 47 |  |  |  | Partially active
13 | CNc1ncnc2c1ncn2C1COC(COP(=O)(O)O)C(OP(=O)(O)O)C1 (stereo not given) | 5.79 | 100 |  |  |  | 
14 | Nc1ncnc2c1ncn2[C@@H]1CO[C@H](COP(=O)(O)O)[C@@H](OP(=O)(O)O)C1 |  |  | 100 |  | inactive | 
15 | Nc1ncnc2c1ncn2C1CN(CCP(=O)(O)O)CC(COP(=O)(O)OP(=O)(O)OP(=O)(O)O)O1 (stereo not given) |  |  |  |  |  | Partially active
16 | CNc1ncnc2c1ncn2[C@@H]1C[C@H](COP(=O)(O)O)[C@H](OP(=O)(O)O)C1 | 6.83 | 100 |  |  |  | 
17 | Nc1ncnc2c1ncn2C1CN(CCP(=O)(O)O)CC(COP(=O)(O)OP(=O)(O)O)O1 (stereo not given) |  |  | 11 |  | inactive | 
18 | Nc1ncnc2c1ncn2C1CN(CCP(=O)(O)O)CC(COP(=O)(O)O)O1 (stereo not given) |  | 37 |  |  |  | Partially active
19 | Nc1ncnc2c1ncn2[C@@H]1C[C@H](COP(=O)(O)O)[C@H](OP(=O)(O)O)C1 | 5.60 | 73 | 27 | 5.14 |  | 

From ChEMBL document CHEMBL1133587, “Synthesis, biological activity, and molecular modeling of ribose-modified deoxyadenosine bisphosphate analogues as P2Y(1) receptor ligands” (J Med Chem, 2000)
